Reference: ChEMBL document CHEMBL1629660, “Pharmacodynamics of tigecycline against phenotypically diverse Staphylococcus aureus isolates in a murine thigh model” (Antimicrob Agents Chemother, 2009)

Experiments:
Staphylococcus aureus [1] = assay: Antimicrobial activity against hospital-acquired methicillin-resistant Staphylococcus aureus isolate 56 infected in neutropenic ICR mouse assessed as change in bacterial load after 24 hrs; type: functional
How it was run: (§1)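 Female ICR mice (~25 g) made neutropenic with cyclophosphamide 150 and 100 mg/kg ip, 4 and 1 days before infection. Each thigh inoculated im with 0.1 ml of ~10^7 CFU/ml from an overnight subculture. Tigecycline sc (0.2 ml) given 2 h later as single or multiple doses of 1.56–50 mg/kg, 1.56–400 mg/kg/day, 3 mice/group. Saline-injected controls. Thighs harvested at 24 h, homogenized in saline, plated on blood agar; log10 CFU change vs 0-h controls.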

[2] = Plasma protein binding in human; type: ADME, cell-free; details: read-out: PPB (converted)
[3] = r2 of fCmax/MIC in community acquired methicillin-resistant Staphylococcus aureus isolate 147-infected neutropenic ICR mouse
[4] = fAUC/MIC in community acquired methicillin-resistant Staphylococcus aureus isolate 156 infected-immunocompetent ICR mouse at 6.25 […], sc QD; type: functional
How it was run: (§2)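 Derived from neutropenic-mouse serum PK (HPLC, two-compartment fit) with ultrafiltration protein-binding correction, divided by modal MIC.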

Staphylococcus aureus [5] = assay: Antimicrobial activity against community acquired methicillin-resistant Staphylococcus aureus isolate 156 infected in immunocompetent ICR mouse assessed as reduction in bacterial load at 1.56 […] after 24 hrs; type: functional
How it was run: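 Non-neutropenic ICR mice (no cyclophosphamide). Each thigh inoculated im with 0.1 ml of ~10^8 CFU/ml. Tigecycline given sc once daily at 1.56, 3.13, 6.25 or 12.5 mg/kg starting 2 h post-infection, 3 mice/group. Thighs harvested at 24 h, homogenized, plated on blood agar; log10 CFU change vs 0-h controls.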

[6] = r2 for fAUC/MIC in hospital-acquired methicillin-resistant Staphylococcus aureus isolate 152-infected neutropenic ICR mouse
[7] = r2 of fCmax/MIC in hospital-acquired methicillin-resistant Staphylococcus aureus isolate 56-infected neutropenic ICR mouse
[8] = fAUC/MIC in hospital-acquired methicillin-resistant Staphylococcus aureus isolate 152-infected neutropenic ICR mouse at 80% effective exposure index; type: functional
How it was run: (§3)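 Single-dose serum PK in infected neutropenic mice (sc 6.25–50 mg/kg; HPLC; two-compartment fit; AUC by trapezoidal rule; lower doses simulated). Free fraction from ultrafiltration of spiked mouse serum, in triplicate. Free exposures divided by modal MIC and plotted against 24-h log10 CFU change with a sigmoidal Emax model; EI50, EI80 and stasis values read from the fitted curves.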

[9] = fAUC/MIC in hospital-acquired methicillin-resistant Staphylococcus aureus isolate 56-infected neutropenic ICR mouse at 50% effective exposure index; type: functional; how it was run: as §3
[10] = Protein binding in methicillin-sensitive Staphylococcus aureus ATCC 29213-infected neutropenic ICR mouse serum at 1.5 µg/ml by HPLC; details: read-out: PB (converted)
Staphylococcus aureus [11] = assay: Antimicrobial activity against community-acquired methicillin-resistant Staphylococcus aureus isolate 156 infected in neutropenic ICR mouse assessed as decrease in bacterial density at 1.56 to 400 mg/kg, sc after 24 hrs; type: functional; details: dose mg/kg 1.56-400; route subcutaneous; how it was run: as §1
[12] = AUC (0 to 24 hrs) in neutropenic ICR mouse infected with Staphylococcus aureus ATCC 29213 at 12.5 mg/kg, sc by HPLC; type: ADME, organism-based; set-up: time < 24 hr, dose 12.5 mg/kg, route subcutaneous; details: plasma
How it was run: (§4)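 Neutropenic female ICR mice (cyclophosphamide 150 and 100 mg/kg ip, 4 days and 1 day before inoculation), both thighs inoculated im with ~10^7 CFU/ml of ATCC 29213. Single sc doses of 50, 25, 12.5 or 6.25 mg/kg. Cardiac blood taken from groups of six at 8–12 times over 0.5–24 h. Serum measured by HPLC (linear 0.05–5 µg/ml). Two-compartment fit by nonlinear least squares; AUC by trapezoidal rule.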

Staphylococcus aureus [13] = assay: Antimicrobial activity against community acquired methicillin-resistant Staphylococcus aureus isolate 156 infected in neutropenic ICR mouse assessed as change in bacterial load at 3.13 […] after 24 hrs; type: functional; how it was run: as §1
[14] = fAUC/MIC in community acquired methicillin-resistant Staphylococcus aureus isolate 156 infected-immunocompetent ICR mouse at 1.56 […], sc QD; type: functional; how it was run: as §2
[15] = fAUC/MIC in methicillin-sensitive Staphylococcus aureus ATCC 29213-infected neutropenic ICR mouse at 50% effective exposure index; type: functional
How it was run: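 fT>MIC, fCmax/MIC and fAUC/MIC were built from the serum pharmacokinetics, protein binding, modal broth-microdilution MIC (triplicate, CLSI) and 24-h thigh CFU change. Each index was fit to a sigmoidal Emax model. EI50, EI80 and stasis exposures were taken from each isolate's curve.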

Staphylococcus aureus [16] = assay: Antimicrobial activity against hospital-acquired methicillin-resistant Staphylococcus aureus isolate 56 infected in neutropenic ICR mouse assessed as decrease in bacterial density at 1.56 to 400 mg/kg, sc after 24 hrs; type: functional; details: dose mg/kg 1.56-400; route subcutaneous; how it was run: as §1
[17] = fAUC/MIC in community acquired methicillin-resistant Staphylococcus aureus isolate 156-infected neutropenic ICR mouse at 80% effective exposure index; type: functional; how it was run: as §3
Serum = assay: fAUC in serum of methicillin-sensitive Staphylococcus aureus ATCC 29213-infected neutropenic ICR mouse at 1.56 to 400 mg/kg, sc by HPLC; type: ADME, organism-based; set-up: dose 1.56-400 mg/kg, route subcutaneous; details: in vivo
[18] = fAUC/MIC in hospital-acquired methicillin-resistant Staphylococcus aureus isolate 152-infected neutropenic ICR mouse at 50% effective exposure index; type: functional; how it was run: as §3
[19] = r2 for fCmax/MIC in methicillin-sensitive Staphylococcus aureus ATCC 25923-infected neutropenic ICR mouse
[20] = Elimination half life in neutropenic ICR mouse infected with methicillin-sensitive Staphylococcus aureus ATCC 29213 at 25 mg/kg, sc by HPLC; type: ADME, organism-based; set-up: dose 25 mg/kg, route subcutaneous; details: in vivo, read-out: beta t1/2 (converted); how it was run: as §4
[21] = Protein binding in methicillin-sensitive Staphylococcus aureus ATCC 29213-infected neutropenic ICR mouse serum at 12.5 mg/kg, sc by HPLC; type: ADME, organism-based; set-up: dose 12.5 mg/kg, route subcutaneous; details: read-out: PB (converted)
[22] = fAUC/MIC in methicillin-sensitive Staphylococcus aureus ATCC 25923-infected neutropenic ICR mouse at 80% effective exposure index; type: functional
[23] = AUC in neutropenic ICR mouse infected with Staphylococcus aureus ATCC 29213 at 6.25 to 50 mg/kg, sc; type: ADME, organism-based; set-up: dose 6.25-50 mg/kg, route subcutaneous; details: plasma; how it was run: as §4
[24] = fAUC/MIC in community acquired methicillin-resistant Staphylococcus aureus isolate 144-infected neutropenic ICR mouse at stasis dose; type: functional; how it was run: as §3
[25] = fAUC/MIC in hospital-acquired methicillin-resistant Staphylococcus aureus isolate 56-infected neutropenic ICR mouse at 80% effective exposure index; type: functional; how it was run: as §3
Acinetobacter baumannii = assay: Antimicrobial activity against carbapenem-intermediate,-resistant Acinetobacter baumannii assessed as decrease in bacterial count at 0.7 times of MIC after 24 hrs by time kill analysis; type: functional
[26] = Protein binding in methicillin-sensitive Staphylococcus aureus ATCC 29213-infected neutropenic ICR mouse serum at 50 mg/kg, sc by HPLC; type: ADME, organism-based; set-up: dose 50 mg/kg, route subcutaneous; details: read-out: PB (converted)

SMILES: CN(C)c1cc(NC(=O)CNC(C)(C)C)c(O)c2c1C[C@H]1C[C@H]3[C@H](N(C)C)C(O)=C(C(N)=O)C(=O)[C@@]3(O)C(O)=C1C2=O [TIGECYCLINE]
- log10CFU/ml (Staphylococcus aureus [1]): 2
- fraction unbound [2]: 0.29
- r2 [3]: 0.892
- fAUC/MIC [4]: 7.2
- log10cfu (Staphylococcus aureus [5]): 1.6
- r2 [6]: 0.997
- r2 [7]: 0.704
- fAUC/MIC [8]: 2.8
- fAUC/MIC [9]: 2.5
- fraction unbound [10]: 0.173
- CFU (Staphylococcus aureus [11]): 1.5
- AUC(0-t) at 24 h [12]: 9100 ng·h/mL
- log10CFU/ml (Staphylococcus aureus [13]): 0.5
- fAUC/MIC [14]: 1.8
- fAUC/MIC [15]: 0.6
- CFU (Staphylococcus aureus [16]): 1.5
- fAUC/MIC [17]: 13
- fAUC (Serum): 200 ng·h/mL
- fAUC/MIC [18]: 1.5
- r2 [19]: 0.508
- half-life [20]: 11.8 h
- fraction unbound [21]: 0.121
- fAUC/MIC [22]: 7
- AUC [23]: 1200 ng·h/mL
- fAUC/MIC [24]: 2.6
- fAUC/MIC [25]: 4.2
- log10cfu (Acinetobacter baumannii): 2
- fraction unbound [26]: 0.071
